# Source: ChEMBL document CHEMBL1926593, “Studies on the synthesis and antibacterial activity of 3,6-disubstituted 1,2,4-triazolo[3,4-b]1,3,4-thiadiazoles” (2012)
# Calls of active or inactive are those of the source. The calls are words filed in the database; no cut-off is given here.
# Legend:
# Staphylococcus aureus [1] = test: Ratio of MBC to MIC for methicillin-resistant Staphylococcus aureus ATCC 14001; format: functional
# Procedure, shortened: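 Broth microdilution following CLSI recommendations. MIC was the lowest concentration with no visible growth. MBC was the lowest concentration giving a >99.9% reduction in CFU relative to the initial inoculum. The ratio was taken from these two values.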
# [2] = test system: Staphylococcus epidermidis; test: Antibacterial activity against drug-sensitive Staphylococcus epidermidis ATCC 12228 by broth microdilution method; format: functional
# Procedure, shortened: (§1)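 Broth microdilution per CLSI recommendation. MIC is the lowest concentration with no visible growth. MBC is the lowest concentration giving >99.9% reduction in CFU of the initial inoculum. Ampicillin, cefuroxime and vancomycin served as reference agents.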
# Proteus mirabilis = test: Antibacterial activity against drug-sensitive Proteus mirabilis ATCC 12453 by broth microdilution method; format: functional, organism-based; procedure, shortened: as §1
# Bacillus subtilis [3] = test: Antibacterial activity against drug-sensitive Bacillus subtilis ATCC 6633 by broth microdilution method; format: functional; procedure, shortened: as §1
# Bacillus cereus [4] = test: Antibacterial activity against drug-sensitive Bacillus cereus ATCC 10876 by broth microdilution method; format: functional; procedure, shortened: as §1
# Staphylococcus aureus [5] = test: Antibacterial activity against methicillin-resistant Staphylococcus aureus ATCC 14001 by broth microdilution method; format: functional
# Procedure, shortened: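 Broth microdilution following CLSI recommendations. MIC was read as the lowest concentration giving no visible growth. Ampicillin, cefuroxime and vancomycin were the reference antibacterials.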
# Bacillus subtilis [6] = test: Ratio of ampicillin MIC to compound MIC for drug-sensitive Bacillus subtilis ATCC 6633 by broth microdilution method; format: functional
# Micrococcus luteus = test: Antibacterial activity against drug-sensitive Micrococcus luteus ATCC 10240 by broth microdilution method; format: functional; procedure, shortened: as §1
# Pseudomonas aeruginosa = test: Antibacterial activity against drug-sensitive Pseudomonas aeruginosa ATCC 9027 by broth microdilution method; format: functional, organism-based; procedure, shortened: as §1
# Bacillus cereus [7] = test: Ratio of cefuroxime MIC to compound MIC for drug-sensitive Bacillus cereus ATCC 10876 by broth microdilution method; format: functional
# Staphylococcus aureus [8] = test: Antibacterial activity against drug-sensitive Staphylococcus aureus ATCC 25923 by broth microdilution method; format: functional; procedure, shortened: as §1
# Bacillus cereus [9] = test: Ratio of ampicillin MIC to compound MIC for drug-sensitive Bacillus cereus ATCC 10876 by broth microdilution method; format: functional
# Klebsiella pneumoniae = test: Antibacterial activity against drug-sensitive Klebsiella pneumoniae ATCC 13883 by broth microdilution method; format: functional, organism-based; procedure, shortened: as §1
# Escherichia coli = test: Antibacterial activity against drug-sensitive Escherichia coli ATCC 25922 by broth microdilution method; format: functional, organism-based; procedure, shortened: as §1
# Staphylococcus aureus [10] = test: Antibacterial activity against drug-sensitive Staphylococcus aureus ATCC 6538 by broth microdilution method; format: functional; procedure, shortened: as §1
compound,measurement,setting,value
Clc1ccc(Nc2nn3c(-c4ccccc4Cl)nnc3s2)cc1,Ratio,Staphylococcus aureus [1],32
same,MBC,[2],15.6 µg/mL
same,MIC,[2],3.91 µg/mL
same,Activity,Proteus mirabilis,inactive
same,MBC,Bacillus subtilis [3],15.6 µg/mL
same,MIC,Bacillus subtilis [3],3.91 µg/mL
same,MBC,Bacillus cereus [4],3.91 µg/mL
same,MIC,Bacillus cereus [4],3.91 µg/mL
same,MBC,Staphylococcus aureus [5],62.5 µg/mL
same,MIC,Staphylococcus aureus [5],1.95 µg/mL
same,Ratio,Bacillus subtilis [6],4
same,MBC,Micrococcus luteus,15.6 µg/mL
same,MIC,Micrococcus luteus,7.81 µg/mL
same,Activity,Pseudomonas aeruginosa,inactive
same,Ratio,Bacillus cereus [7],8
same,MBC,Staphylococcus aureus [8],31.2 µg/mL
same,MIC,Staphylococcus aureus [8],15.6 µg/mL
same,Ratio,Bacillus cereus [9],16
same,Activity,Klebsiella pneumoniae,inactive
same,Activity,Escherichia coli,inactive
same,MBC,Staphylococcus aureus [10],15.6 µg/mL
same,MIC,Staphylococcus aureus [10],15.6 µg/mL
Clc1cccc(-c2nnc3sc(Nc4ccc(Br)cc4)nn23)c1,Ratio,Staphylococcus aureus [1],128
same,MBC,[2],3.91 µg/mL
same,MIC,[2],0.98 µg/mL
same,Activity,Proteus mirabilis,inactive
same,MBC,Bacillus subtilis [3],1.95 µg/mL
same,MIC,Bacillus subtilis [3],1.95 µg/mL
same,MBC,Bacillus cereus [4],31.2 µg/mL
same,MIC,Bacillus cereus [4],15.6 µg/mL
same,MBC,Staphylococcus aureus [5],125 µg/mL
same,MIC,Staphylococcus aureus [5],0.98 µg/mL
same,MBC,Micrococcus luteus,3.91 µg/mL
same,MIC,Micrococcus luteus,3.91 µg/mL
same,Activity,Pseudomonas aeruginosa,inactive
same,Ratio,Bacillus cereus [7],2
same,MBC,Staphylococcus aureus [8],31.2 µg/mL
same,MIC,Staphylococcus aureus [8],0.98 µg/mL
same,Ratio,Bacillus cereus [9],4
same,Activity,Klebsiella pneumoniae,inactive
same,Activity,Escherichia coli,inactive
same,MBC,Staphylococcus aureus [10],31.2 µg/mL
same,MIC,Staphylococcus aureus [10],0.49 µg/mL
CN[C@H](CC(C)C)C(=O)N[C@H]1C(=O)N[C@@H](CC(N)=O)C(=O)N[C@H]2C(=O)N[C@H]3C(=O)N[C@H](C(=O)N[C@H](C(=O)O)c4cc(O)cc(O)c4-c4cc3ccc4O)[C@H](O)c3ccc(c(Cl)c3)Oc3cc2cc(c3O[C@@H]2O[C@H](CO)[C@@H](O)[C@H](O)[C@H]2O[C@H]2C[C@](C)(N)[C@H](O)[C@H](C)O2)Oc2ccc(cc2Cl)[C@H]1O [VANCOMYCIN],Ratio,Staphylococcus aureus [1],4
same,MBC,[2],1.95 µg/mL
same,MIC,[2],0.98 µg/mL
same,MBC,Bacillus subtilis [3],0.49 µg/mL
same,MIC,Bacillus subtilis [3],0.25 µg/mL
same,MBC,Bacillus cereus [4],31.2 µg/mL
same,MIC,Bacillus cereus [4],0.98 µg/mL
same,MBC,Staphylococcus aureus [5],3.91 µg/mL
same,MIC,Staphylococcus aureus [5],0.98 µg/mL
same,MBC,Micrococcus luteus,0.49 µg/mL
same,MIC,Micrococcus luteus,0.25 µg/mL
same,MBC,Staphylococcus aureus [8],7.81 µg/mL
same,MIC,Staphylococcus aureus [8],0.98 µg/mL
same,MBC,Staphylococcus aureus [10],1.95 µg/mL
same,MIC,Staphylococcus aureus [10],0.49 µg/mL
Clc1ccc(Nc2nn3c(-c4ccc(Cl)cc4)nnc3s2)cc1,Ratio,Staphylococcus aureus [1],8
same,MBC,[2],15.6 µg/mL
same,MIC,[2],3.91 µg/mL
same,Activity,Proteus mirabilis,inactive
same,MBC,Bacillus subtilis [3],7.81 µg/mL
same,MIC,Bacillus subtilis [3],3.91 µg/mL
same,MBC,Bacillus cereus [4],31.2 µg/mL
same,MIC,Bacillus cereus [4],7.81 µg/mL
same,MBC,Staphylococcus aureus [5],62.5 µg/mL
same,MIC,Staphylococcus aureus [5],7.81 µg/mL
same,Ratio,Bacillus subtilis [6],4
same,MBC,Micrococcus luteus,31.2 µg/mL
same,MIC,Micrococcus luteus,15.6 µg/mL
same,Activity,Pseudomonas aeruginosa,inactive
same,MBC,Staphylococcus aureus [8],62.5 µg/mL
same,MIC,Staphylococcus aureus [8],3.91 µg/mL
same,Ratio,Bacillus cereus [9],8
same,Activity,Klebsiella pneumoniae,inactive
same,Activity,Escherichia coli,inactive
same,MBC,Staphylococcus aureus [10],62.5 µg/mL
same,MIC,Staphylococcus aureus [10],0.98 µg/mL
Clc1ccccc1-c1nnc2sc(Nc3ccc(Br)cc3)nn12,Ratio,Staphylococcus aureus [1],8
same,MBC,[2],3.91 µg/mL
same,MIC,[2],0.98 µg/mL
same,Activity,Proteus mirabilis,inactive
same,MBC,Bacillus subtilis [3],15.6 µg/mL
same,MIC,Bacillus subtilis [3],1.95 µg/mL
same,MBC,Bacillus cereus [4],15.6 µg/mL
same,MIC,Bacillus cereus [4],7.81 µg/mL
same,MBC,Staphylococcus aureus [5],15.6 µg/mL
same,MIC,Staphylococcus aureus [5],1.95 µg/mL
same,Ratio,Bacillus subtilis [6],8
same,MBC,Micrococcus luteus,7.81 µg/mL
same,MIC,Micrococcus luteus,7.81 µg/mL
same,Activity,Pseudomonas aeruginosa,inactive
same,MBC,Staphylococcus aureus [8],15.6 µg/mL
same,MIC,Staphylococcus aureus [8],1.95 µg/mL
same,Ratio,Bacillus cereus [9],8
same,Activity,Klebsiella pneumoniae,inactive
same,Activity,Escherichia coli,inactive
same,MBC,Staphylococcus aureus [10],62.5 µg/mL
same,MIC,Staphylococcus aureus [10],7.81 µg/mL
Clc1ccc(-c2nnc3sc(Nc4ccc(Br)cc4)nn23)cc1,Ratio,Staphylococcus aureus [1],16
same,MBC,[2],1.95 µg/mL
same,MIC,[2],1.95 µg/mL
same,Activity,Proteus mirabilis,inactive
same,MBC,Bacillus subtilis [3],1.95 µg/mL
same,MIC,Bacillus subtilis [3],1.95 µg/mL
same,MBC,Bacillus cereus [4],15.6 µg/mL
same,MIC,Bacillus cereus [4],15.6 µg/mL
same,MBC,Staphylococcus aureus [5],125 µg/mL
same,MIC,Staphylococcus aureus [5],7.81 µg/mL
same,Ratio,Bacillus subtilis [6],8
same,MBC,Micrococcus luteus,15.6 µg/mL
same,MIC,Micrococcus luteus,15.6 µg/mL
same,Activity,Pseudomonas aeruginosa,inactive
same,Ratio,Bacillus cereus [7],2
same,MBC,Staphylococcus aureus [8],31.2 µg/mL
same,MIC,Staphylococcus aureus [8],1.95 µg/mL
same,Ratio,Bacillus cereus [9],4
same,Activity,Klebsiella pneumoniae,inactive
same,Activity,Escherichia coli,inactive
same,MBC,Staphylococcus aureus [10],31.2 µg/mL
same,MIC,Staphylococcus aureus [10],0.98 µg/mL
Clc1ccc(Nc2nn3c(-c4ccccc4)nnc3s2)cc1,Ratio,Staphylococcus aureus [1],32
same,MBC,[2],3.91 µg/mL
same,MIC,[2],0.98 µg/mL
same,Activity,Proteus mirabilis,inactive
same,MBC,Bacillus subtilis [3],7.81 µg/mL
same,MIC,Bacillus subtilis [3],1.95 µg/mL
same,MBC,Bacillus cereus [4],15.6 µg/mL
same,MIC,Bacillus cereus [4],15.6 µg/mL
same,MBC,Staphylococcus aureus [5],62.5 µg/mL
same,MIC,Staphylococcus aureus [5],1.95 µg/mL
same,Ratio,Bacillus subtilis [6],8
same,MBC,Micrococcus luteus,15.6 µg/mL
same,MIC,Micrococcus luteus,7.81 µg/mL
same,Activity,Pseudomonas aeruginosa,inactive
same,Ratio,Bacillus cereus [7],2
same,MBC,Staphylococcus aureus [8],31.2 µg/mL
same,MIC,Staphylococcus aureus [8],3.91 µg/mL
same,Ratio,Bacillus cereus [9],4
same,Activity,Klebsiella pneumoniae,inactive
same,Activity,Escherichia coli,inactive
same,MBC,Staphylococcus aureus [10],31.2 µg/mL
same,MIC,Staphylococcus aureus [10],15.6 µg/mL
Clc1ccc(Nc2nn3c(-c4cccc(Cl)c4)nnc3s2)cc1,Ratio,Staphylococcus aureus [1],64
same,MBC,[2],3.91 µg/mL
same,MIC,[2],0.98 µg/mL
same,Activity,Proteus mirabilis,inactive
same,MBC,Bacillus subtilis [3],1.95 µg/mL
same,MIC,Bacillus subtilis [3],1.95 µg/mL
same,MBC,Bacillus cereus [4],15.6 µg/mL
same,MIC,Bacillus cereus [4],7.81 µg/mL
same,MBC,Staphylococcus aureus [5],62.5 µg/mL
same,MIC,Staphylococcus aureus [5],0.98 µg/mL
same,Ratio,Bacillus subtilis [6],8
same,MBC,Micrococcus luteus,3.91 µg/mL
same,MIC,Micrococcus luteus,3.91 µg/mL
same,Activity,Pseudomonas aeruginosa,inactive
same,Ratio,Bacillus cereus [7],4
same,MBC,Staphylococcus aureus [8],31.2 µg/mL
same,MIC,Staphylococcus aureus [8],1.95 µg/mL
same,Ratio,Bacillus cereus [9],8
same,Activity,Klebsiella pneumoniae,inactive
same,Activity,Escherichia coli,inactive
same,MBC,Staphylococcus aureus [10],31.2 µg/mL
same,MIC,Staphylococcus aureus [10],0.49 µg/mL
CC1(C)S[C@@H]2[C@H](NC(=O)[C@H](N)c3ccccc3)C(=O)N2[C@H]1C(=O)O [AMPICILLIN],MIC,Bacillus cereus [4],62.5 µg/mL
CO/N=C(\C(=O)N[C@@H]1C(=O)N2C(C(=O)O)=C(COC(N)=O)CS[C@H]12)c1ccco1 [CEFUROXIME],MIC,[2],0.24 µg/mL
same,MIC,Bacillus subtilis [3],15.6 µg/mL
same,MIC,Bacillus cereus [4],31.2 µg/mL
same,MIC,Micrococcus luteus,0.98 µg/mL
same,MIC,Staphylococcus aureus [8],0.49 µg/mL
same,MIC,Staphylococcus aureus [10],0.98 µg/mL
Brc1ccc(Nc2nn3c(-c4ccccc4)nnc3s2)cc1,Ratio,Staphylococcus aureus [1],8
same,MBC,[2],0.98 µg/mL
same,MIC,[2],0.49 µg/mL
same,Activity,Proteus mirabilis,inactive
same,MBC,Bacillus subtilis [3],1.91 µg/mL
same,MIC,Bacillus subtilis [3],0.98 µg/mL
same,MBC,Bacillus cereus [4],15.6 µg/mL
same,MIC,Bacillus cereus [4],15.6 µg/mL
same,MBC,Staphylococcus aureus [5],62.5 µg/mL
same,MIC,Staphylococcus aureus [5],7.81 µg/mL
same,Ratio,Bacillus subtilis [6],16
same,MBC,Micrococcus luteus,7.81 µg/mL
same,MIC,Micrococcus luteus,3.91 µg/mL
same,Activity,Pseudomonas aeruginosa,inactive
same,Ratio,Bacillus cereus [7],2
same,MBC,Staphylococcus aureus [8],31.2 µg/mL
same,MIC,Staphylococcus aureus [8],0.98 µg/mL
same,Ratio,Bacillus cereus [9],4
same,Activity,Klebsiella pneumoniae,inactive
same,Activity,Escherichia coli,inactive
same,MBC,Staphylococcus aureus [10],125 µg/mL
same,MIC,Staphylococcus aureus [10],15.6 µg/mL
